Test results reported in ChEMBL document CHEMBL4732186, “Targeting the transmembrane domain 5 of latent membrane protein 1 using small molecule modulators” (Eur J Med Chem, 2021).

What was measured:
[1] = Binding affinity to EpsteinBarr virus Transmembrane domain 5 of latent membrane protein 1 assessed as dissociation constant by spectrofluorimetric analysis; set-up: species or system human gammaherpesvirus 4
[2] = Inhibition of recombinant EpsteinBarr virus Transmembrane domain 5 of latent membrane protein 1 transformed into Escherichia coli FHK12 cells assessed as disruption of oligomerization by measuring ToxR transcription activity assay; set-up: species or system human gammaherpesvirus 4
[3] = test system: Escherichia coli; assay: Antibacterial activity against Escherichia coli FHK12; type: ADME, organism-based
Procedure, shortened: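 FHK12 E. coli transformed by heat shock (42 °C, 90 s) with the ToxR7-TMD-5 plasmid. Grown in LB with 0.0025% arabinose and 30 µg/mL chloramphenicol plus a range of test-compound concentrations, shaken at 37 °C for 20 h, five replicate cultures. Growth read as OD at 600 nm.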

[4] = Apparent permeability in dog MDCK cells measured after 150 mins; type: ADME, cell-based, Canis lupus familiaris
Procedure, shortened: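 MDCK cells (passage 20-35) seeded at 5×10^4 cells/well on 0.4 µm Transwell inserts and grown 4-5 days to confluence. Monolayers washed with HBSS pH 7.4 and equilibrated 30 min. Compound added apically or basolaterally; receiver side sampled at 150 min, then frozen and lyophilized. TEER checked afterward for monolayer integrity.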

[5] = test system: human gammaherpesvirus 4; assay: Potency index, ratio of IC50 of pentamidine to IC50 of compound for inhibition of recombinant EpsteinBarr virus Transmembrane domain 5 of latent membrane protein 1 transformed into FHK12 cells by ToxR assay
Procedure, shortened: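 ToxR7-TMD-5 plasmid heat-shocked into FHK12 E. coli; cultures in LB with 0.0025% arabinose and 30 µg/mL chloramphenicol with graded compound concentrations, five replicates, shaken 37 °C for 20 h. Cells lysed with Z buffer/SDS, then ONPG (0.4% w/v) added; β-galactosidase followed at 405 nm for 20 min at 28 °C.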

Structure (SMILES)	Kd [1] [µM]	IC50 [2] [µM]	IC50 [3] [µM]	Papp at 2.5 h [4] [×10⁻⁶ cm/s]	Ratio IC50 [5]
N=C(N)c1ccc(NC(=O)CCC(=O)Nc2ccc(C(=N)N)cc2)cc1	13.5	112	> 200		
N=C(N)c1ccc(C(=O)NCCCNC(=O)c2ccc(C(=N)N)cc2)cc1		> 200	> 200	1.07	
N=C(N)c1ccc(NC(=O)CCCCC(=O)Nc2ccc(C(=N)N)cc2)cc1	8.9	42	> 200		
N=C(N)c1ccc(NC(=O)CCCC(=O)Nc2ccc(C(=N)N)cc2)cc1	2.6	0.6	56.4	4.28	15
N=C(N)c1ccc(NCCCCCNc2ccc(C(=N)N)cc2)cc1	7.3	31.2	> 200		
